For 18 compounds, inhibition, Activity and IC50 results are on record in ChEMBL document CHEMBL1148747, “Structure-activity relationship studies of spinorphin as a potent and selective human P2X(3) receptor antagonist” (J Med Chem, 2007).

Experiment [1] has as its target T1, P2X purinoceptor 1 (Mus musculus) (UniProt P51576).
T1 sequence (whole entry): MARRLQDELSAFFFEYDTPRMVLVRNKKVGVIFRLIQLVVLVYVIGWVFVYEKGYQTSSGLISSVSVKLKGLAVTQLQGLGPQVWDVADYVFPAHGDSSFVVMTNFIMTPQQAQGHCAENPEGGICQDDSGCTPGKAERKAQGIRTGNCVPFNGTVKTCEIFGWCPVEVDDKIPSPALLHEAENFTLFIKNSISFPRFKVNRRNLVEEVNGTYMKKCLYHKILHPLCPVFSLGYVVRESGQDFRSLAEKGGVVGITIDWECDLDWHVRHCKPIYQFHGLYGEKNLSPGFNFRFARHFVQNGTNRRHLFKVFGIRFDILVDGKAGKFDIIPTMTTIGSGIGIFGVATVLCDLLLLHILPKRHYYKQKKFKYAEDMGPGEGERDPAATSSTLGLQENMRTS
The experiment in a line: Antagonist activity at mouse recombinant P2X1 receptor expressed in Xenopus oocytes assessed as inhibition of ATP-induced ion current at 10 uM by two electrode voltage clamping technique. Format: functional, cell-based. The following applies: Oocyte. In a few lines: (§1)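 Defolliculated Xenopus oocytes injected with receptor cRNA (40 nL, 1 µg/mL). Incubated 24 h at 18 °C in Barth's solution, then kept at 4 °C for up to 12 days. Two-electrode voltage clamp at Vh -90 mV in Ringer's solution (Ba2+, pH 7.5, 18 °C). Peptide applied 20 min before 2 µM ATP; current inhibition measured against ATP-alone control; n = 4.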
For orientation: Two-electrode voltage clamp holds a large cell at a set potential and records current.

Experiment [2] addresses T2, P2X purinoceptor 7 (Homo sapiens) (UniProt Q99572).
T2 sequence (whole entry): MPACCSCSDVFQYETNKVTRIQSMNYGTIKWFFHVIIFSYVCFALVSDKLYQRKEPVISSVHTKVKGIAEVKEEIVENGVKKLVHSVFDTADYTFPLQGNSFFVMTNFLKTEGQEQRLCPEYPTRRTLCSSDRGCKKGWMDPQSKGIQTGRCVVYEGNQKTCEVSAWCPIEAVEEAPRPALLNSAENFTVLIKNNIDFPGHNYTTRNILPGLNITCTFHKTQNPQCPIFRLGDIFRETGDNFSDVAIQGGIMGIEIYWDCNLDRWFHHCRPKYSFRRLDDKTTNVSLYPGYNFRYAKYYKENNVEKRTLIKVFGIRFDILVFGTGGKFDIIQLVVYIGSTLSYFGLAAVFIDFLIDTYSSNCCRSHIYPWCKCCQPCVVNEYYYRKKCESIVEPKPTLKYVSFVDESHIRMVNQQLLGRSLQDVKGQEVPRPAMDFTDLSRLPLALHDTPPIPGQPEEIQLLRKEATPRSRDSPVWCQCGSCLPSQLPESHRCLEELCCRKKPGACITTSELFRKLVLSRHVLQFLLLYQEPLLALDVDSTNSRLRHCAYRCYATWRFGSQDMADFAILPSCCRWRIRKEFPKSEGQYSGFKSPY
The experiment in a line: Antagonist activity at human recombinant P2X7 receptor expressed in HEK293 cells assessed as BzATP-induced ethidium accumulation at 10 uM. Format: functional, cell-based. In a few lines: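 HEK293 cells expressing human P2X7, grown in DMEM with 10% FBS. Cells resuspended in HEPES/KCl/glucose/EDTA buffer (pH 7.4) with 100 µM ethidium bromide, 2 × 10^5 cells/well. 6 µM BzATP given together with 10 µM compound, no preincubation. After 120 min at 37 °C, ethidium fluorescence read (ex 530/em 590 nm). Mean ± SEM, n = 3.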

For experiment [3], the target named is T3, P2X purinoceptor 3 (Homo sapiens) (UniProt P56373).
T3 sequence (whole entry): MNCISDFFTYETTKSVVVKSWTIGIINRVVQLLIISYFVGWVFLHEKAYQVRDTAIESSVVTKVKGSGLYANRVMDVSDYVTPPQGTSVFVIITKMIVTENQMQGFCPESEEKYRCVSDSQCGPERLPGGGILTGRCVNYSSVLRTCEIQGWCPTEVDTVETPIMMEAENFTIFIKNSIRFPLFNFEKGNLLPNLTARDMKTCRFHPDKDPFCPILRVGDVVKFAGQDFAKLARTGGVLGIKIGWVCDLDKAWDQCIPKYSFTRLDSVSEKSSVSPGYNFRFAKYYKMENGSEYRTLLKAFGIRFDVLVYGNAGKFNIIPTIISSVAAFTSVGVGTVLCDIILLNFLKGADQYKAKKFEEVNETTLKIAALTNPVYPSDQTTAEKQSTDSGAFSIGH
Put plainly: Antagonist activity at human recombinant P2X3 receptor expressed in Xenopus oocytes assessed as inhibition of ATP-induced ion current at 10 uM by two electrode voltage clamping technique. The following applies: Oocyte. Format: functional, cell-based. In a few lines:
as §1

For experiment [4], the target named is T3, P2X purinoceptor 3 (Homo sapiens). The experiment in a line: Antagonist activity at human recombinant P2X3 receptor expressed in Xenopus oocytes assessed as inhibition of ATP-induced ion current at 100 nM by two electrode voltage clamping technique. The note with it: Oocyte.
The target in experiment [5] is T4, P2X purinoceptor 3 (Homo sapiens, UniProt P56373).
T4 sequence (P56373 whole entry): T3 sequence (whole entry)
The experiment in a line: Antagonist activity at human P2X3 receptor expressed in Xenopus oocytes assessed as inhibition of ATP-induced ion current by two electrode voltage clamping technique. Format: functional, cell-based, Oocyte. In a few lines: as §1

For experiment [6], the target named is T1, P2X purinoceptor 1 (Mus musculus). Put plainly: Antagonist activity at mouse recombinant P2X1 receptor expressed in Xenopus oocytes assessed as inhibition of ATP-induced ion current at 100 nM by two electrode voltage clamping technique. The following applies: Oocyte.
Experiment [7] concerns the target T4, P2X purinoceptor 3. The experiment in a line: Antagonist activity at human recombinant P2X3 receptor expressed in Xenopus oocytes assessed as inhibition of ATP-induced ion current in presence of 20 nM LVVYPWA peptide by two electrode voltage clamping technique. Format: functional, cell-based, Oocyte.

Active and inactive are the calls of the source. No cut-off for these calls is given here. Residues, ends and D or L forms follow the SMILES beside them.

As a reminder, the inhibition is the change of the read-out against control, counted positive when it falls. The IC50 is the midpoint of a concentration-inhibition curve.

Take `CC(C)C[C@@H](NC(=O)[C@H](NC(=O)[C@H](NC(=O)[C@@H](Cc1ccc(O)cc1)NC(=O)[C@H]1CCCN1C(=O)[C@@H](Cc1c[nH]c2ccccc12)NC(=O)[C@H](N)[C@@H](C)O)C(C)C)C(C)C)C(=O)O`: the inhibition in experiment [1] came to 15.5%. For the same compound, in experiment [2], the outcome was inactive.

Regarding `C[C@@H](O)[C@H](NC(=O)[C@H](Cc1c[nH]c2ccccc12)NC(=O)[C@@H]1CCCN1)C(=O)O` (H-Pro-Trp-Thr-OH), the inhibition in experiment [3] was determined as 32.7%.

With `N[C@@H](Cc1ccc(O)cc1)C(=O)N1CCC[C@H]1C(=O)N[C@@H](Cc1c[nH]c2ccccc12)C(=O)O` (H-Tyr-Pro-Trp-OH), the inhibition in experiment [3] came to 15.6%.

With `CC(C)[C@H](N)C(=O)N[C@@H](Cc1ccc(O)cc1)C(=O)N1CCC[C@H]1C(=O)N[C@@H](Cc1c[nH]c2ccccc12)C(=O)O` (H-VYPW-OH), in experiment [3], the result was inactive.

For the compound `CC(C)[C@H](N)C(=O)N[C@@H](Cc1ccc(O)cc1)C(=O)N1CCC[C@H]1C(=O)O` (H-Val-Tyr-Pro-OH), the inhibition in experiment [3] was 16.2%.

`C[C@@H](O)[C@H](NC(=O)[C@H](Cc1c[nH]c2ccccc12)NC(=O)[C@@H]1CCCN1C(=O)[C@@H](N)Cc1ccc(O)cc1)C(=O)O` (H-YPWT-OH): the inhibition in experiment [3] was 13.3%.

On to `CC(C)[C@@H]1NC(=O)[C@H](C)NC(=O)[C@H]([C@@H](C)O)NC(=O)[C@H](Cc2c[nH]c3ccccc23)NC(=O)[C@@H]2CCCN2C(=O)[C@H](Cc2ccc(O)cc2)NC(=O)[C@H](C(C)C)NC1=O` (HELM PEPTIDE1{A.V.V.Y.P.W.T}$PEPTIDE1,PEPTIDE1,1:R1-7:R2$$$V2.0), for which the inhibition in experiment [1] was found to be 6.4%; in experiment [4], 11.4%. Further, the outcome in experiment [2] was inactive.

Regarding `CC(C)C[C@@H]1NC(=O)[C@H]([C@@H](C)O)NC(=O)[C@H](Cc2c[nH]c3ccccc23)NC(=O)[C@@H]2CCCN2C(=O)[C@H](Cc2ccc(O)cc2)NC(=O)[C@H](C(C)C)NC(=O)[C@H](C(C)C)NC1=O` (HELM PEPTIDE1{L.V.V.Y.P.W.T}$PEPTIDE1,PEPTIDE1,1:R1-7:R2$$$V2.0), on P2X purinoceptor 3 [5], the IC50 is 82.4 nM. Besides, the inhibition in experiment [1] is 11.5%; in experiment [2], 8.8%; in experiment [4], 36.3%.

`Cc1nc(/N=N/c2cc(S(=O)(=O)O)ccc2S(=O)(=O)O)c(COP(=O)(O)O)c(C=O)c1O` [ISOPPADS]: at P2X purinoceptor 3 [5], the 50% inhibitory concentration (IC50) was determined as 108 nM. The inhibition in experiment [6] came out at 64.2%; in experiment [4] it was 48.3%.

As to H-AVVYPWT-OH, the IC50 at P2X purinoceptor 3 [5] worked out at 14.3 nM. The result in experiment [1] and in experiment [2] was inactive. The inhibition in experiment [4] turned out to be 82.5%.

For H-LAVYPWT-OH, the IC50 on P2X purinoceptor 3 [5] worked out at 32.4 nM. The inhibition was found to be 8.1% in experiment [1], 7.6% in experiment [2] and 48.4% in experiment [4].

Take H-LVAYPWT-OH: the result in experiment [1] and in experiment [2] was inactive. Moreover, the inhibition in experiment [4] was 53.4%.

On to H-LVVAPWT-OH, for which the outcome in experiment [1] and in experiment [2] was inactive. Further, in experiment [4], the inhibition came out at 52.3%.

For the compound H-LVVYAWT-OH, the outcome in experiment [1] and in experiment [2] was inactive. For the same compound, the inhibition in experiment [4] came out at 12.9%.

For H-LVVYPAT-OH, the inhibition in experiment [1] came to 4.2%; in experiment [2] it was 16.7%; in experiment [4], 17%.

Take H-LVVYPWT-OH [SPINORPHIN]: the IC50 at P2X purinoceptor 3 [5] is 0.0083 nM; on P2X purinoceptor 3 [7] it was 0.0481 nM. In addition, the inhibition in experiment [1] was 7.4%; in experiment [2], 8.3%; in experiment [4], 67.2%.

As for H-VVYPWT-OH, the inhibition in experiment [3] was found to be 29.3%.

As to H-VYPWT-OH, the result in experiment [3] was inactive.
